Drawing on ChEMBL document CHEMBL4118057, “Cytotoxic Bagremycins from Mangrove-Derived Streptomyces sp. Q22” (J Nat Prod, 2017), this text covers Activity and IC50 for nine molecules.

Experiment [1] relates to U-87 MG. The experiment is described as follows: Cell cycle arrest in human U87MG cells assessed as accumulation at G2/M phase at 2.2 uM after 12 hrs by propidium iodide staining based flow cytometric method (reference value: 9.37%). Type of experiment: functional, U-87MG ATCC.
In experiment [2] the test system is U-87 MG. The experiment is described as follows: Induction of apoptosis in human U87MG cells assessed as increase in total apoptotic cells at 2.2 uM after 72 hrs by annexin-V-FITC/propidium iodide staining based flow cytometric method relative to control. It counts as functional, U-87MG ATCC. The method in brief: (§1)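 U87MG cells were exposed for 24, 48 or 72 h, and 1 × 10^6 cells were harvested and washed in cold PBS. They were stained in binding buffer with annexin V-FITC and PI for 15 min at room temperature. Flow cytometry used 488 nm excitation with emission at 530/575 nm. Early plus late apoptotic cells were summed, and the untreated control was subtracted.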
Background: Flow cytometry measures light scatter and fluorescence of single cells or particles in a stream.

The subject of another experiment is C6. The experiment is described as follows: Cytotoxicity against rat C6 cells after 72 hrs by sulforhodamine B assay. It counts as functional, cell-based. Particulars: C6, 72 h. The method in brief:
(§2)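 SRB assay. C6 and U251 in DMEM with 10% FBS, SHG44 in RPMI-1640, all at 37 °C, 5% CO2. Cells adhered 24 h, then were exposed to a range of concentrations for 72 h. Fixed in cold 50% TCA at 4 °C for 1 h, stained with 0.4% SRB for 10 min, rinsed with 1% acetic acid. Dye dissolved in 10 mM Tris, OD read at 515 nm. Viability taken as treated/control OD; IC50 by logistic fit; n = 5.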
Background: The SRB assay estimates cell density from bound dye.

Experiment [3] has as its system U-87 MG. The experiment is described as follows: Cell cycle arrest in human U87MG cells assessed as accumulation at G2/M phase at 8.8 uM after 12 hrs by propidium iodide staining based flow cytometric method (reference value: 9.37%). Type of experiment: functional, U-87MG ATCC.
Experiment [4] in a line: Cytotoxicity against human SHG44 cells after 72 hrs by sulforhodamine B assay. Particulars: SHG-44, 72 h. Type of experiment: functional, cell-based. The method in brief:
as §2

Another experiment deals with U-251. The experiment is described as follows: Cytotoxicity against human U251 cells after 72 hrs by sulforhodamine B assay. Particulars: U-251, 72 h. It counts as functional, cell-based. The method in brief:
as §2

Experiment [5] has as its system U-87 MG. The experiment is described as follows: Cell cycle arrest in human U87MG cells assessed as accumulation at G2/M phase at 4.4 uM after 12 hrs by propidium iodide staining based flow cytometric method (reference value: 9.37%). It counts as functional, U-87MG ATCC.
In experiment [6] the test system is U-87 MG. The experiment is described as follows: Cell cycle arrest in human U87MG cells assessed as accumulation at S phase at 2.2 uM after 12 hrs by propidium iodide staining based flow cytometric method (reference value: 32.49%). It counts as functional, U-87MG ATCC.
Experiment [7] has as its system U-87 MG. The experiment is described as follows: Cell cycle arrest in human U87MG cells assessed as accumulation at S phase at 8.8 uM after 12 hrs by propidium iodide staining based flow cytometric method (reference value: 32.49%). It counts as functional, U-87MG ATCC.
Experiment [8] deals with U-87 MG. The experiment is described as follows: Cell cycle arrest in human U87MG cells assessed as accumulation at S phase at 4.4 uM after 12 hrs by propidium iodide staining based flow cytometric method (reference value: 32.49%). Type of experiment: functional, U-87MG ATCC.
For experiment [9], the system named is U-87 MG. The experiment is described as follows: Cell cycle arrest in human U87MG cells assessed as increase in accumulation at G0/G1 phase at 8.8 uM after 12 hrs by propidium iodide staining based flow cytometric method relative to control. Type of experiment: functional, U-87MG ATCC.
Another experiment concerns Escherichia coli. The experiment is described as follows: Antimicrobial activity against Escherichia coli ATCC 25922 after 12 hrs by micro broth dilution method. It counts as functional, organism-based. The essentials:
(§3)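 Micro broth dilution: compound stock serially diluted with 50% DMSO (final volume 200 μL), inoculated with 2 μL of 10^8 cf/mL culture, incubated 37 °C for 12 h. Clear wells and the next dilutions plated on nutrient agar, incubated 37 °C for 12 h. MIC taken as the dilution that inhibited growth.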
A general note: In broth dilution the organism is exposed to a series of concentrations in liquid medium.

Experiment [10] has as its system U-87 MG. The experiment is described as follows: Cell cycle arrest in human U87MG cells assessed as increase in accumulation at G0/G1 phase at 2.2 uM after 12 hrs by propidium iodide staining based flow cytometric method relative to control. Type of experiment: functional, U-87MG ATCC.
In the next experiment the test system is Staphylococcus aureus. The experiment is described as follows: Antimicrobial activity against methicillin-resistant Staphylococcus aureus ATCC 43300 after 12 hrs by micro broth dilution method. It counts as functional, organism-based. The method in brief:
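Test compounds serially diluted in 50% DMSO in broth microdilution plates. Each well received 2 μL of a 10^8 cf/mL culture, then incubated at 37 °C for 12 h overnight and read by eye. Clear wells and the next dilutions were plated on nutrient agar for 12 h at 37 °C. MIC was taken as the growth-inhibiting dilution. Gentamicin served as positive control.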

Experiment [11] concerns U-87 MG. The experiment is described as follows: Cytotoxicity against human U87MG cells after 72 hrs by sulforhodamine B assay. Type of experiment: functional, cell-based, U-87MG ATCC. The essentials: as §2
In experiment [12] the test system is U-87 MG. The experiment is described as follows: Induction of apoptosis in human U87MG cells assessed as increase in total apoptotic cells at 4.4 uM after 24 hrs by annexin-V-FITC/propidium iodide staining based flow cytometric method relative to control. Type of experiment: functional, U-87MG ATCC. The essentials: as §1
In experiment [13] the test system is U-87 MG. The experiment is described as follows: Induction of apoptosis in human U87MG cells assessed as increase in total apoptotic cells at 4.4 uM after 72 hrs by annexin-V-FITC/propidium iodide staining based flow cytometric method relative to control. It counts as functional, U-87MG ATCC. The essentials:
as §1

For experiment [14], the system named is U-87 MG. The experiment is described as follows: Cell cycle arrest in human U87MG cells assessed as increase in accumulation at G0/G1 phase at 4.4 uM after 12 hrs by propidium iodide staining based flow cytometric method relative to control. It counts as functional, U-87MG ATCC.
For experiment [15], the system named is U-87 MG. The experiment is described as follows: Induction of apoptosis in human U87MG cells assessed as increase in total apoptotic cells at 4.4 uM after 48 hrs by annexin-V-FITC/propidium iodide staining based flow cytometric method relative to control. It counts as functional, U-87MG ATCC. The method in brief: as §1
A further experiment concerns Candida albicans. The experiment is described as follows: Antimicrobial activity against Candida albicans after 12 hrs by micro broth dilution method. It counts as functional, organism-based. The method in brief: as §3
In experiment [16] the test system is U-87 MG. The experiment is described as follows: Induction of apoptosis in human U87MG cells assessed as increase in total apoptotic cells at 2.2 uM after 48 hrs by annexin-V-FITC/propidium iodide staining based flow cytometric method relative to control. Type of experiment: functional, U-87MG ATCC. The essentials: as §1
Experiment [17] deals with U-87 MG. The experiment is described as follows: Induction of apoptosis in human U87MG cells assessed as increase in total apoptotic cells at 2.2 uM after 24 hrs by annexin-V-FITC/propidium iodide staining based flow cytometric method relative to control. It counts as functional, U-87MG ATCC. The essentials: as §1
The subject of experiment [18] is U-87 MG. The experiment is described as follows: Cell cycle arrest in human U87MG cells assessed as increase in accumulation at G0/G1 phase at 0.8 uM after 12 hrs by propidium iodide staining based flow cytometric method relative to control. It counts as functional, U-87MG ATCC.
In experiment [19] the test system is U-87 MG. The experiment is described as follows: Induction of apoptosis in human U87MG cells assessed as increase in total apoptotic cells at 10 uM after 48 hrs by annexin-V-FITC/propidium iodide staining based flow cytometric method relative to control. It counts as functional, U-87MG ATCC. The essentials: as §1
Experiment [20] deals with U-87 MG. The experiment is described as follows: Cell cycle arrest in human U87MG cells assessed as accumulation at G2/M phase at 0.8 uM after 12 hrs by propidium iodide staining based flow cytometric method (reference value: 9.37%). Type of experiment: functional, U-87MG ATCC.
Experiment [21] concerns U-87 MG. The experiment is described as follows: Cell cycle arrest in human U87MG cells assessed as accumulation at S phase at 0.8 uM after 12 hrs by propidium iodide staining based flow cytometric method (reference value: 32.49%). It counts as functional, U-87MG ATCC.
For experiment [22], the system named is U-87 MG. The experiment is described as follows: Induction of apoptosis in human U87MG cells assessed as increase in total apoptotic cells at 10 uM after 72 hrs by annexin-V-FITC/propidium iodide staining based flow cytometric method relative to control. Type of experiment: functional, U-87MG ATCC. The essentials: as §1
Experiment [23] relates to U-87 MG. The experiment is described as follows: Induction of apoptosis in human U87MG cells assessed as increase in total apoptotic cells at 10 uM after 24 hrs by annexin-V-FITC/propidium iodide staining based flow cytometric method relative to control. It counts as functional, U-87MG ATCC. The method in brief:
as §1

Active and inactive are the calls of the source. The rule behind the calls is not given here.

One may read the IC50 as the concentration at which inhibition is half-maximal. Turning to `C=Cc1ccc(OC(=O)c2ccc(O)c(N)c2SC[C@@H](NC(C)=O)C(=O)O)cc1`, the Activity came out at 8.92% in the experiment on U-87 MG [1]; 58.32% in the experiment on U-87 MG [2]; 7.53% in the experiment on U-87 MG [3]; 8.92% in the experiment on U-87 MG [5]; 27.23% in the experiment on U-87 MG [6]; 13.77% with U-87 MG [7]. The Activity is given as 16.76% with U-87 MG [8]; 20.56% in the experiment with U-87 MG [9]; 5.71% in the experiment on U-87 MG [10]; 3.36% in the experiment on U-87 MG [12]; 93% in the experiment with U-87 MG [13]; 16.18% in the experiment with U-87 MG [14]. The Activity in the experiment on U-87 MG [15] was determined as 61.16%; with U-87 MG [16] it was 20.59%; in the experiment on U-87 MG [17], 0.96%. Besides, the IC50 in the experiment on C6 worked out at 6.4 µM; in experiment [4], 2.4 µM; in the experiment on U-251 it was 4.3 µM; in the experiment with U-87 MG [11], 2.2 µM. Further, the result with Escherichia coli, in the experiment on Staphylococcus aureus and with Candida albicans was inactive.
In the case of `O=C1Oc2ccc(cc2)[C@H](O)CNc2cc1ccc2O`, the result with Escherichia coli, in the experiment with Staphylococcus aureus and in the experiment with Candida albicans was inactive.
With `C=Cc1ccc(OC(=O)c2ccc(O)cc2)cc1`, the outcome with Escherichia coli, with Staphylococcus aureus and in the experiment on Candida albicans was inactive.
Consider `COc1cccc2c1C(=O)c1c(O)c3c(c(O)c1C2=O)C[C@@](O)(C(=O)CO)C[C@@H]3O[C@H]1C[C@H](N)[C@H](O)[C@H](C)O1` [DOXORUBICIN], for which the IC50 amounted to 0.5 µM in the experiment on C6, 1.9 µM in experiment [4], 3.3 µM in the experiment on U-251 and 0.4 µM with U-87 MG [11]. The Activity in the experiment on U-87 MG [18] is 24.74%; with U-87 MG [19], 10.42%; in the experiment with U-87 MG [20], 6.28%; in the experiment on U-87 MG [21] it was 10.84%; with U-87 MG [22], 26.87%; in the experiment on U-87 MG [23] it was 3.17%.
Turning to `C=Cc1ccc(OC(=O)c2ccc(O)c(NC(C)=O)c2)cc1`, the IC50 in the experiment on C6 worked out at 13.3 µM; in experiment [4], 7.3 µM; in the experiment on U-251, 9.7 µM; in the experiment with U-87 MG [11], 10.2 µM. Moreover, the result in the experiment with Escherichia coli, in the experiment on Staphylococcus aureus and in the experiment with Candida albicans was inactive.
As to `C=Cc1ccc(OC(=O)c2ccc(O)c(N)c2S)cc1`, the outcome in the experiment with Escherichia coli, in the experiment with Staphylococcus aureus and in the experiment with Candida albicans was inactive.
As to `C=Cc1ccc(O[C@H]2O[C@H](CO)[C@H](O)[C@H](O)[C@H]2O)cc1`, the outcome in the experiment on Escherichia coli, in the experiment with Staphylococcus aureus and in the experiment with Candida albicans was inactive.
Turning to `C=Cc1ccc(O)cc1`, the result in the experiment on Escherichia coli, in the experiment with Staphylococcus aureus and in the experiment on Candida albicans was inactive.
Take `C=Cc1ccc(OC(=O)c2ccc(O)c(N)c2)cc1`: the outcome with Escherichia coli, in the experiment with Staphylococcus aureus and in the experiment with Candida albicans was inactive.
